Measurements: ChEMBL document CHEMBL2203022, “Design, synthesis and antimicrobial evaluation of novel 1-benzyl 2-butyl-4-chloroimidazole embodied 4-azafluorenones via molecular hybridization approach” (2012)

Experiments:
Assay type in all cases: functional
Bacillus subtilis = assay: Antibacterial activity against Bacillus subtilis MTCC 121 at 10 ug per disk after 24 hrs by disc diffusion method; conditions: for zone of inhibition at 10 µg/disc: MTCC 121, 24 h, read-out: DIZ
Method in brief: (§1)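 Standard 0.5 McFarland inoculum spread evenly over nutrient agar plates with a sterile L-shaped glass spreader. Plates incubated 24 h at 37 °C. Gentamicin as reference standard. Read-out: zone of inhibition in mm, measured in triplicate and compared with control and standard.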

Staphylococcus aureus = assay: Antibacterial activity against Staphylococcus aureus MTCC 1430 at 10 ug per disk after 24 hrs by disc diffusion method; conditions: MTCC 1430, 24 h, read-out: DIZ; method in brief: as §1
Klebsiella pneumoniae = assay: Antibacterial activity against Klebsiella pneumoniae MTCC 618 at 10 ug per disk after 24 hrs by disc diffusion method; conditions: for zone of inhibition at 10 µg/disc: MTCC 618, 24 h, read-out: DIZ; method in brief: as §1
Pseudomonas aeruginosa = assay: Antibacterial activity against Pseudomonas aeruginosa MTCC 2453 at 10 ug per disk after 24 hrs by disc diffusion method; conditions: MTCC 2453, 24 h, read-out: DIZ; method in brief: as §1
Candida albicans = assay: Antifungal activity against Candida albicans MTCC 7253 at 10 ug per disk after 2 to 3 days by disc diffusion method; conditions: read-out: DIZ
Method in brief: (§2)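 Fungal inoculum: a loopful of each strain suspended in saline, spread evenly on yeast extract potato dextrose agar with a sterile glass spreader. Sterile 5 mm discs loaded with test compound in DMSO placed on the agar. Plates incubated 2–3 days at room temperature. Nystatin as reference standard. Zones of inhibition measured and compared with control and standard.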

Aspergillus flavus = assay: Antifungal activity against Aspergillus flavus MTCC 8188 at 10 ug per disk after 2 to 3 days by disc diffusion method; conditions: for zone of inhibition at 10 µg/disc: read-out: DIZ; method in brief: as §2
Escherichia coli = assay: Antibacterial activity against Escherichia coli MTCC 1573 at 10 ug per disk after 24 hrs by disc diffusion method; conditions: MTCC 1573, 24 h, read-out: DIZ; method in brief: as §1

Compound	zone of inhibition at 10 µg/disc (Bacillus subtilis)	zone of inhibition at 10 µg/disc (Staphylococcus aureus)	zone of inhibition at 10 µg/disc (Klebsiella pneumoniae)	zone of inhibition at 10 µg/disc (Pseudomonas aeruginosa)	zone of inhibition at 10 µg/disc (Candida albicans)	zone of inhibition at 10 µg/disc (Aspergillus flavus)	zone of inhibition at 10 µg/disc (Escherichia coli)	inhibition zone (IZ) (Aspergillus flavus)	inhibition zone (IZ) (Bacillus subtilis)	inhibition zone (IZ) (Klebsiella pneumoniae)
CCCCc1nc(Cl)c(-c2cc(-c3ccc4sc5ccccc5c4c3)nc3c2C(=O)c2ccccc2-3)n1Cc1ccccc1	9 mm	12 mm	11 mm	7 mm	14 mm	10 mm	8 mm	–	–	–
NYSTATIN	–	–	–	–	–	–	–	9 mm	–	–
CCCCc1nc(Cl)c(-c2cc(-c3ccc(OC)cc3)nc3c2C(=O)c2ccccc2-3)n1Cc1ccccc1	9 mm	10 mm	11 mm	9 mm	12 mm	6 mm	8 mm	–	–	–
CCCCc1nc(Cl)c(-c2cc(-c3cccs3)nc3c2C(=O)c2ccccc2-3)n1Cc1ccccc1	10 mm	10 mm	10 mm	11 mm	10 mm	5 mm	9 mm	–	–	–
CCCCc1nc(Cl)c(-c2cc(-c3ccc4oc5ccccc5c4c3)nc3c2C(=O)c2ccccc2-3)n1Cc1ccccc1	9 mm	11 mm	13 mm	13 mm	10 mm	7 mm	9 mm	–	–	–
CCCCc1nc(Cl)c(-c2cc(-c3cn(S(=O)(=O)c4ccc(C)cc4)c4ccccc34)nc3c2C(=O)c2ccccc2-3)n1Cc1ccccc1	7 mm	10 mm	12 mm	7 mm	13 mm	11 mm	8 mm	–	–	–
CCCCc1nc(Cl)c(-c2cc(-c3ccc(Br)cc3)nc3c2C(=O)c2ccccc2-3)n1Cc1ccccc1	9 mm	12 mm	12 mm	6 mm	10 mm	7 mm	9 mm	–	–	–
CCCCc1nc(Cl)c(-c2cc(-c3ccc(C)cc3)nc3c2C(=O)c2ccccc2-3)n1Cc1ccccc1	8 mm	10 mm	11 mm	8 mm	10 mm	7 mm	9 mm	–	–	–
CCCCc1nc(Cl)c(-c2cc(-c3ccccc3)nc3c2C(=O)c2ccccc2-3)n1Cc1ccccc1	8 mm	12 mm	11 mm	10 mm	10 mm	8 mm	9 mm	–	–	–
CCCCc1nc(Cl)c(-c2cc(-c3cccc4ccccc34)nc3c2C(=O)c2ccccc2-3)n1Cc1ccccc1	10 mm	12 mm	12 mm	6 mm	12 mm	5 mm	9 mm	–	–	–
GENTAMICIN	–	–	–	–	–	–	–	–	14 mm	19 mm
CCCCc1nc(Cl)c(-c2cc(-c3ccc4ccccc4c3)nc3c2C(=O)c2ccccc2-3)n1Cc1ccccc1	9 mm	12 mm	12 mm	13 mm	10 mm	6 mm	8 mm	–	–	–
CCCCc1nc(Cl)c(-c2cc(-c3ccco3)nc3c2C(=O)c2ccccc2-3)n1Cc1ccccc1	8 mm	15 mm	15 mm	14 mm	13 mm	10 mm	8 mm	–	–	–
CCCCc1nc(Cl)c(-c2cc(-c3ccc([N+](=O)[O-])cc3)nc3c2C(=O)c2ccccc2-3)n1Cc1ccccc1	10 mm	10 mm	10 mm	10 mm	11 mm	6 mm	8 mm	–	–	–
CCCCc1nc(Cl)c(-c2cc(-c3ccc(Br)s3)nc3c2C(=O)c2ccccc2-3)n1Cc1ccccc1	9 mm	12 mm	12 mm	13 mm	9 mm	7 mm	8 mm	–	–	–
CCCCc1nc(Cl)c(-c2cc(-c3cc(OC)c(OC)c(OC)c3)nc3c2C(=O)c2ccccc2-3)n1Cc1ccccc1	9 mm	12 mm	11 mm	7 mm	10 mm	6 mm	9 mm	–	–	–
CCCCc1nc(Cl)c(-c2cc(-c3cccc(Br)n3)nc3c2C(=O)c2ccccc2-3)n1Cc1ccccc1	8 mm	12 mm	9 mm	12 mm	11 mm	9 mm	9 mm	–	–	–
